Test results from ChEMBL document CHEMBL4152234, “Aminobenzothiazole derivatives stabilize the thermolabile p53 cancer mutant Y220C and show anticancer activity in p53-Y220C cell lines” (Eur J Med Chem, 2018).
The source made the active and inactive calls. No cut-off for these calls is given here.

Tests used:
[1] = tested on: Cellular tumor antigen p53 (Homo sapiens), P04637 [Y220C]; test: Activation of p53 Y220C mutant in human NUGC3 cells assessed as change in CCNE1 mRNA level at 60 uM after 18 hrs by RT-PCR method relative to control; type: cell-based
How it was run: (§1)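 p53 signalling qPCR array covering 84 genes. Cells were exposed for 18 h, with 0.5% DMSO in both compound and control samples. Total RNA was extracted and purified. Fold-changes were calculated by ΔΔCt using β2-microglobulin (B2M) as the housekeeping gene. Two independent biological replicates were run per cell line.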

[2] = target: T1, Cellular tumor antigen p53 (Homo sapiens, UniProt P04637); test: Activation of p53 in human NUGC4 cells assessed as change in NF1 mRNA level at 60 uM after 18 hrs by RT-PCR method relative to control; type: cell-based; conditions: read-out: FC
How it was run: (§2)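 p53 signaling qPCR array of 84 p53-pathway genes. Cells were treated in 6-well plates for 18 h with 0.5% DMSO in compound and control samples. Total RNA was extracted and fold-changes were obtained by the ΔΔCt method against untreated control, with β2-microglobulin (B2M) as housekeeping gene. Two independent biological replicates per cell line.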

[3] = target: T1, Cellular tumor antigen p53; test: Activation of p53 in human NUGC4 cells assessed as change in GML mRNA level at 60 uM after 18 hrs by RT-PCR method relative to control; type: cell-based; conditions: read-out: FC; how it was run: as §2
[4] = target: T1, Cellular tumor antigen p53; test: Activation of p53 in human NUGC4 cells assessed as change in BTG2 mRNA level at 60 uM after 18 hrs by RT-PCR method relative to control; type: cell-based; conditions: read-out: FC; how it was run: as §2
[5] = tested on: Cellular tumor antigen p53 (Homo sapiens), P04637 [Y220C]; test: Activation of p53 Y220C mutant in human NUGC3 cells assessed as change in BAI1 mRNA level at 60 uM after 18 hrs by RT-PCR method relative to control; type: cell-based; how it was run: as §1
[6] = target: T1, Cellular tumor antigen p53; test: Activation of p53 in human NUGC4 cells assessed as change in BAI1 mRNA level at 60 uM after 18 hrs by RT-PCR method relative to control; type: cell-based; conditions: read-out: FC
How it was run: (§3)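 p53 signalling qPCR array covering 84 p53 pathway genes. Cells were exposed for 18 h, and compound and control wells both held 0.5% DMSO. Total RNA was extracted and purified. Fold-changes were calculated by the ΔΔCt method against the untreated sample, with β2-microglobulin (B2M) as the housekeeping gene. Each cell line was run in two independent biological replicates.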

[7] = target: T1, Cellular tumor antigen p53; test: Activation of p53 in human NUGC4 cells assessed as change in KRAS mRNA level at 60 uM after 18 hrs by RT-PCR method relative to control; type: cell-based; conditions: read-out: FC; how it was run: as §2
[8] = tested on: Cellular tumor antigen p53 (Homo sapiens), P04637 [Y220C]; test: Activation of p53 Y220C mutant in human NUGC3 cells assessed as change in PRKCA mRNA level at 60 uM after 18 hrs by RT-PCR method relative to control; type: cell-based; how it was run: as §3
[9] = target: T1, Cellular tumor antigen p53; test: Activation of p53 in human NUGC4 cells assessed as change in TSC1 mRNA level at 60 uM after 18 hrs by RT-PCR method relative to control; type: cell-based; conditions: read-out: FC
[10] = tested on: Cellular tumor antigen p53 (Homo sapiens), P04637 [Y220C]; test: Activation of p53 Y220C mutant in human NUGC3 cells assessed as change in TNFRSF10D mRNA level at 60 uM after 18 hrs by RT-PCR method relative to control; type: cell-based; how it was run: as §3
[11] = target: T1, Cellular tumor antigen p53; test: Activation of p53 in human NUGC4 cells assessed as change in FAS mRNA level at 60 uM after 18 hrs by RT-PCR method relative to control; type: cell-based; conditions: read-out: FC; how it was run: as §2
[12] = target: T1, Cellular tumor antigen p53; test: Activation of p53 in human NUGC4 cells assessed as change in TP53BP2 mRNA level at 60 uM after 18 hrs by RT-PCR method relative to control; type: cell-based; conditions: read-out: FC
[13] = tested on: Cellular tumor antigen p53 (Homo sapiens), P04637 [Y220C]; test: Activation of p53 Y220C mutant in human NUGC3 cells assessed as change in PTEN mRNA level at 60 uM after 18 hrs by RT-PCR method relative to control; type: cell-based; how it was run: as §3
[14] = target: T1, Cellular tumor antigen p53; test: Activation of p53 in human NUGC4 cells assessed as change in DNMT1 mRNA level at 60 uM after 18 hrs by RT-PCR method relative to control; type: cell-based; conditions: read-out: FC; how it was run: as §2
[15] = target: T1, Cellular tumor antigen p53; test: Activation of p53 in human NUGC4 cells assessed as change in BID mRNA level at 60 uM after 18 hrs by RT-PCR method relative to control; type: cell-based; conditions: read-out: FC; how it was run: as §3
Huh-7 [16] = test: Upregulation of MDM2 mRNA level in p53 Y220C mutant knockout human HuH7 cells at 30 uM after 18 hrs by RT-PCR method; type: functional, cell-based
[17] = tested on: Cellular tumor antigen p53 (Homo sapiens), P04637 [Y220C]; test: Activation of p53 Y220C mutant in human NUGC3 cells assessed as change in WT1 mRNA level at 60 uM after 18 hrs by RT-PCR method relative to control; type: cell-based; how it was run: as §3
[18] = target: T1, Cellular tumor antigen p53; test: Activation of p53 in human NUGC4 cells assessed as change in IL6 mRNA level at 60 uM after 18 hrs by RT-PCR method relative to control; type: cell-based; conditions: read-out: FC; how it was run: as §2
[19] = target: T1, Cellular tumor antigen p53; test: Activation of p53 in human NUGC4 cells assessed as change in S1AH1 mRNA level at 60 uM after 18 hrs by RT-PCR method relative to control; type: cell-based; conditions: read-out: FC
[20] = tested on: Cellular tumor antigen p53 (Homo sapiens), P04637 [Y220C]; test: Activation of p53 Y220C mutant in human NUGC3 cells assessed as change in CRADD mRNA level at 60 uM after 18 hrs by RT-PCR method relative to control; type: cell-based; how it was run: as §1
[21] = tested on: Cellular tumor antigen p53 (Homo sapiens), P04637 [Y220C]; test: Activation of p53 Y220C mutant in human NUGC3 cells assessed as change in FAS mRNA level at 60 uM after 18 hrs by RT-PCR method relative to control; type: cell-based; how it was run: as §1
[22] = tested on: Cellular tumor antigen p53 (Homo sapiens), P04637 [Y220C]; test: Activation of p53 Y220C mutant in human NUGC3 cells assessed as change in CCNH mRNA level at 60 uM after 18 hrs by RT-PCR method relative to control; type: cell-based; how it was run: as §1
SW1088 = test: Antiproliferative activity against human SW1088 cells harboring p53 R273C mutant assessed as cell viability at <40 uM after 72 hrs by CellTiter-Glo assay relative to control
[23] = tested on: Cellular tumor antigen p53 (Homo sapiens), P04637 [Y220C]; test: Activation of p53 Y220C mutant in human NUGC3 cells assessed as change in MDM2 mRNA level at 60 uM after 18 hrs by RT-PCR method relative to control; type: cell-based; how it was run: as §3
[24] = target: T1, Cellular tumor antigen p53; test: Activation of p53 in human NUGC4 cells assessed as change in F0X03 mRNA level at 60 uM after 18 hrs by RT-PCR method relative to control; type: cell-based; conditions: read-out: FC; how it was run: as §2
[25] = target: T1, Cellular tumor antigen p53; test: Activation of p53 in human NUGC4 cells assessed as change in PIDD1 mRNA level at 60 uM after 18 hrs by RT-PCR method relative to control; type: cell-based; conditions: read-out: FC
[26] = target: T1, Cellular tumor antigen p53; test: Activation of p53 in human NUGC4 cells assessed as change in EGFR mRNA level at 60 uM after 18 hrs by RT-PCR method relative to control; type: cell-based; conditions: read-out: FC; how it was run: as §2
Huh-7 [27] = test: Upregulation of NOXA mRNA level in p53 Y220C mutant knockout human HuH7 cells at 30 uM after 18 hrs by RT-PCR method; type: functional, cell-based
[28] = tested on: Cellular tumor antigen p53 (Homo sapiens), P04637 [Y220C]; test: Activation of p53 Y220C mutant in human NUGC3 cells assessed as change in XRCC5 mRNA level at 60 uM after 18 hrs by RT-PCR method relative to control; type: cell-based; how it was run: as §3

fold change (FC) [1]: 1.2
fold induction at 60 µM [2]: 0.8
fold induction at 60 µM [3]: 1.9
fold induction at 60 µM [4]: 0.6
fold change (FC) [5]: 1.5
fold induction at 60 µM [6]: 2.9
fold induction at 60 µM [7]: 0.9
fold change (FC) [8]: 1.1
fold induction at 60 µM [9]: 1.1
fold change (FC) [10]: 1
fold induction at 60 µM [11]: 1
fold induction at 60 µM [12]: 0.9
fold change (FC) [13]: 1.1
fold induction at 60 µM [14]: 0.8
fold induction at 60 µM [15]: 0.7
fold change (FC) [17]: 1.5
fold induction at 60 µM [18]: 7.9
fold induction at 60 µM [19]: 1.2
fold change (FC) [20]: 1.1
fold change (FC) [21]: 2.6
fold change (FC) [22]: 1.4
fold change (FC) [23]: 1
fold induction at 60 µM [24]: 0.8
fold induction at 60 µM [25]: 0.8
fold induction at 60 µM [26]: 1
fold change (FC) [28]: 1.4
Structure (SMILES): CCNC(=O)c1c(O)c(I)c(-n2cccc2)c2sc(N(CC)CC)nc12
Activity (Huh-7 [16]): inactive
Activity (SW1088): >80%
Activity (Huh-7 [27]): inactive
